Laboratory results published in ChEMBL document CHEMBL4680134, “Structural optimization of natural product nordihydroguaretic acid to discover novel analogues as AcrB inhibitors” (Eur J Med Chem, 2020).
Calls of active or inactive are those of the source. The calls are words filed in the database; no cut-off is given here.

How the values were obtained:
[1] = Growth inhibition of Escherichia coli BW25113 expressing AcrB at 512 ug/ml after 18 hrs by broth microdilution assay; settings: dose 512 µg/ml
In short: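 MIC determined by 96-well broth microdilution in E. coli BW25113 expressing AcrB ((+)AcrB) and an isogenic acrB-deleted strain ((-)AcrB). Used to set the compound concentrations for synergy testing that produce no direct antibacterial effect.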

[2] = molecular target: T1, Multidrug efflux pump subunit AcrB (Escherichia coli (strain K12)) (UniProt P31224); assay: Inhibition of AcrB in Escherichia coli BW25113 assessed as potentiation of erythromycin induced antibacterial activity by measuring erythromycin MIC at 256 ug/ml measured after 18 hrs by checkerboard titration method (reference value: 64 ug/ml); settings: dose 256.0 µg/ml
T1 sequence (whole entry): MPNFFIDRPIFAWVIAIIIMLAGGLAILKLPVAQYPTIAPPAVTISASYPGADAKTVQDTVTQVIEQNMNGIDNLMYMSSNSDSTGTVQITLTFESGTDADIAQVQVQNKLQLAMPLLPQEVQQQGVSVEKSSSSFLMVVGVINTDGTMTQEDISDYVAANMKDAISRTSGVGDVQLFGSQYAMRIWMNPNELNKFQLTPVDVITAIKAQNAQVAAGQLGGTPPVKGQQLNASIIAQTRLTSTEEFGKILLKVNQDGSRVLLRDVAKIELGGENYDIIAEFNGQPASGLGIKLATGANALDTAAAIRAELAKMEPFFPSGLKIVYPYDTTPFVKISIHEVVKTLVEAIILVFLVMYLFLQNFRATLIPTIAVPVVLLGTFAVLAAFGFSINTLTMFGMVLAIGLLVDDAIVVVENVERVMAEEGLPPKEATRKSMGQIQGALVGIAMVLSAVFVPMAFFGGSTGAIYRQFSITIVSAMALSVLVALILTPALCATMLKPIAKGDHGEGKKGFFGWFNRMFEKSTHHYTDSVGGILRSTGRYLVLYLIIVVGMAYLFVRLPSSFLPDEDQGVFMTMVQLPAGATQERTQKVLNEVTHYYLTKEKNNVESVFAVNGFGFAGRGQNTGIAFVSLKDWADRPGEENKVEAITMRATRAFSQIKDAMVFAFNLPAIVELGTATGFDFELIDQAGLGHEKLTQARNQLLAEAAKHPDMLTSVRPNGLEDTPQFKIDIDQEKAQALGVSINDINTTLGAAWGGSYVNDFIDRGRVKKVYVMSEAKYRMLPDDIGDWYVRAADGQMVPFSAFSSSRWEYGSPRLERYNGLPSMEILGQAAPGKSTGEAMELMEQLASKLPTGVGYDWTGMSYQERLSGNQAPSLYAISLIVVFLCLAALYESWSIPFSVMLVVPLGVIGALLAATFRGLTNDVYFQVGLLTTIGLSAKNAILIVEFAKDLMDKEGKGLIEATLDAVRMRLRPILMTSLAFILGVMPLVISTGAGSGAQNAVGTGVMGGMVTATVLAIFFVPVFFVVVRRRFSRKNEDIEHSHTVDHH

[3] = molecular target: T1, Multidrug efflux pump subunit AcrB (Escherichia coli (strain K12)); assay: Inhibition of AcrB in Escherichia coli BW25113 assessed as potentiation of tetraphenylphosphonium induced antibacterial activity by measuring tetraphenylphosphonium MIC at 128 ug/ml measured after 18 hrs by checkerboard titration method (reference value: 1024 ug/ml); settings: dose 128.0 µg/ml
[4] = molecular target: T1, Multidrug efflux pump subunit AcrB (Escherichia coli (strain K12)); assay: Inhibition of AcrB in Escherichia coli BW25113 assessed as potentiation of levofloxacin induced antibacterial activity by measuring levofloxacin MIC at 32 ug/ml measured after 18 hrs by checkerboard titration method (reference value: 0.06 ug/ml); settings: dose 32.0 µg/ml
[5] = molecular target: T1, Multidrug efflux pump subunit AcrB (Escherichia coli (strain K12)); assay: Inhibition of AcrB in Escherichia coli BW25113 assessed as potentiation of levofloxacin induced antibacterial activity by measuring levofloxacin MIC at 256 ug/ml measured after 18 hrs by checkerboard titration method (reference value: 0.06 ug/ml); settings: dose 256.0 µg/ml
[6] = molecular target: T1, Multidrug efflux pump subunit AcrB (Escherichia coli (strain K12)); assay: Inhibition of AcrB in Escherichia coli BW25113 assessed as potentiation of rifampicin induced antibacterial activity by measuring rifampicin MIC at 64 ug/ml measured after 18 hrs by checkerboard titration method (reference value: 16 ug/ml); settings: dose 64.0 µg/ml
[7] = molecular target: T1, Multidrug efflux pump subunit AcrB (Escherichia coli (strain K12)); assay: Inhibition of AcrB in Escherichia coli BW25113 assessed as potentiation of rifampicin induced antibacterial activity by measuring rifampicin MIC at 128 ug/ml measured after 18 hrs by checkerboard titration method (reference value: 16 ug/ml); settings: dose 128.0 µg/ml
[8] = molecular target: T1, Multidrug efflux pump subunit AcrB (Escherichia coli (strain K12)); assay: Inhibition of AcrB in Escherichia coli BW25113 assessed as potentiation of rifampicin induced antibacterial activity by measuring rifampicin MIC at 256 ug/ml measured after 18 hrs by checkerboard titration method (reference value: 16 ug/ml); settings: dose 256.0 µg/ml
[9] = molecular target: T1, Multidrug efflux pump subunit AcrB (Escherichia coli (strain K12)); assay: Inhibition of AcrB in Escherichia coli BW25113 assessed as reduction in glucose-induced nile red efflux at 500 uM preincubated for 15 mins followed by nile red addition and incubated for 3 hrs in shaker in presence of CCCP by fluorimetric analysis; settings: time 195.0 min
In short: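 Wild-type E. coli cells with active AcrB were preloaded with Nile Red, with or without compound, before fluorescence recording began. At 100 sec, 0.2% glucose was added to re-energize the cells and trigger efflux, which was followed by fluorometry. An acrB-deleted isogenic strain served as the maximum-accumulation (no-efflux) reference. Triplicate experiments used different cell batches.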

Cell membrane = assay: Induction of outer membrane permeabilization in wild type Escherichia coli BW25113 assessed as increase in nitrocefin hydrolysis at 128 ug/ml by spectrophotometry analysis; settings: dose 128 µg/ml
In short: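 Outer-membrane permeability: intact E. coli treated with 10 µM CCCP to block nitrocefin efflux, then exposed to compound. Nitrocefin hydrolysis by periplasmic β-lactamase followed as increasing absorbance at 490 nm over time. Polymyxin B as permeabilizer control, untreated cells as baseline. Duplicate experiments on different days.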

[10] = molecular target: T1, Multidrug efflux pump subunit AcrB (Escherichia coli (strain K12)); assay: Inhibition of AcrB in Escherichia coli BW25113 assessed as reduction in glucose-induced nile red efflux at 50 to 100 uM preincubated for 15 mins followed by nile red addition and incubated for 3 hrs in shaker in presence of CCCP by fluorimetric analysis; settings: dose 50-100 µM, time 195.0 min
In short: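 Whole-cell efflux: wild-type and ΔAcrB cells preloaded with Nile Red, with or without compound, before fluorescence readings. Efflux triggered at 100 s with 0.2% glucose and followed by fluorometry. The ΔAcrB strain marks maximal accumulation. Triplicate experiments with different cell batches.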

| SMILES | MIC [2] [mg/L] | MIC [3] [mg/L] | MIC [4] [mg/L] | MIC [5] [mg/L] | MIC [6] [mg/L] | MIC [7] [mg/L] | MIC [8] [mg/L] | inhibition [9] | inhibition [10] | growth inhibition (GI) [1] | Activity (Cell membrane) |
| --- | --- | --- | --- | --- | --- | --- | --- | --- | --- | --- | --- |
| C[C@H](Cc1ccc(O)c(O)c1)[C@@H](C)Cc1ccc(O)c(O)c1 [MASOPROCOL] | 32 | 128 | 0.06 | 0.03 | 16 | 16 | 16 | – | Active | – | – |
| Oc1ccc(CCCCc2ccc(Cl)cc2)cc1O | 64 | 512 | 0.06 | 0.06 | 16 | 16 | 16 | – | Active | Non-Toxic | Toxic |
| Oc1ccc(CCCCCCCc2ccc(O)c(O)c2)cc1O | 64 | 512 | 0.06 | 0.06 | 16 | 16 | 16 | – | – | Non-Toxic | Non-Toxic |
| Oc1ccc(CCCCCCc2ccc(O)c(O)c2)cc1O | 64 | 512 | 0.06 | 0.06 | 16 | 16 | 16 | – | Active | Non-Toxic | Non-Toxic |
| Oc1ccc(CCCCCc2ccc(O)c(O)c2)cc1O | 64 | 512 | 0.06 | 0.06 | 16 | 16 | 16 | – | – | Non-Toxic | Non-Toxic |

Continued by falling MIC [2], values first:

| MIC [2] [mg/L] | MIC [3] [mg/L] | MIC [4] [mg/L] | MIC [5] [mg/L] | MIC [6] [mg/L] | MIC [7] [mg/L] | MIC [8] [mg/L] | inhibition [9] | inhibition [10] | SMILES | growth inhibition (GI) [1] | Activity (Cell membrane) |
| --- | --- | --- | --- | --- | --- | --- | --- | --- | --- | --- | --- |
| 32 | 512 | 0.06 | 0.06 | 16 | 16 | 16 | Active | – | Oc1ccc(CCCCc2ccccc2O)cc1O | Non-Toxic | Non-Toxic |
| 32 | 256 | 0.06 | 0.06 | 16 | 16 | 16 | – | Active | Oc1ccc(CCCCc2cc3cccc4ccc5cccc2c5c43)cc1O | Non-Toxic | Non-Toxic |
| 32 | 512 | 0.06 | 0.06 | 16 | 16 | 16 | – | – | Oc1ccc(CCCCc2ccc(O)c(O)c2)cc1O | Non-Toxic | – |
| 32 | 256 | 0.06 | 0.06 | 16 | 16 | 16 | Active | – | Oc1ccc(CCCCc2cc(O)c(O)c(O)c2)cc1O | Non-Toxic | – |
| 32 | 512 | 0.06 | 0.06 | 16 | 16 | 16 | Active | – | Oc1ccc(CCCc2ccc(O)c(O)c2)cc1O | Non-Toxic | – |
